Reference: ChEMBL document CHEMBL4725345, “DFG-1 Residue Controls Inhibitor Binding Mode and Affinity, Providing a Basis for Rational Design of Kinase Inhibitor Selectivity” (J Med Chem, 2020)

Experiments:
[1] = biological target: T1, Serine/threonine-protein kinase haspin (Homo sapiens) (UniProt Q8TF76); assay: Binding affinity to haspin (unknown origin) assessed as change in melting temperature at 10 uM incubated for 10 mins using SYPRO orange dye by RT-PCR-based fluorescence assay
T1 sequence (whole entry): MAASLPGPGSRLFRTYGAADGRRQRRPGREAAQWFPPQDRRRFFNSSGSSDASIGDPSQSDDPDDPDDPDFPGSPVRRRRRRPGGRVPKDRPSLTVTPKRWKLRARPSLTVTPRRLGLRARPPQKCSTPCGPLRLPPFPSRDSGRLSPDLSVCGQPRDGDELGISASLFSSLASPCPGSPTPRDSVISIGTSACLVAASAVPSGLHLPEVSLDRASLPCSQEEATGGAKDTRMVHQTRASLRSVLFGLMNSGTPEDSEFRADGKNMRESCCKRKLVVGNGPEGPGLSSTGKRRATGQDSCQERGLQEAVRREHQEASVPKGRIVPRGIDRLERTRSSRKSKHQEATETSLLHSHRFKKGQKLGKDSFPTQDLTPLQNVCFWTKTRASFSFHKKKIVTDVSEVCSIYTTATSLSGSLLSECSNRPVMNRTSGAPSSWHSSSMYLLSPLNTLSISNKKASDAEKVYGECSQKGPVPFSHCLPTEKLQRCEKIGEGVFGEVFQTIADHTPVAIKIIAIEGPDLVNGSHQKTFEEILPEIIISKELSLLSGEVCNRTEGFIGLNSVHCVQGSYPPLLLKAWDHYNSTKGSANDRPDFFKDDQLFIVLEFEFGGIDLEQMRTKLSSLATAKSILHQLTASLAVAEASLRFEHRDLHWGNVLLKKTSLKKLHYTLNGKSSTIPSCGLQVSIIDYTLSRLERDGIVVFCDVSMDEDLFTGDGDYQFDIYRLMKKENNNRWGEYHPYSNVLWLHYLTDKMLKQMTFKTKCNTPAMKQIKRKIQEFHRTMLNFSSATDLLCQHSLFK
Outline: (§1)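 Recombinant kinase domain at 2 μM in 10 mM HEPES pH 7.5, 500 mM NaCl, mixed with 10 μM inhibitor for 10 min at room temperature; SYPRO orange added at 1:1000; temperature-dependent unfolding fluorescence read on a real-time PCR instrument; Tm shift derived by a previously described method.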

[2] = biological target: Bone morphogenetic protein receptor type-1A (Homo sapiens) (UniProt P36894); assay: Binding affinity to BMPR1A (unknown origin) assessed as change in melting temperature at 10 uM incubated for 10 mins using SYPRO orange dye by RT-PCR-based fluorescence assay; outline: as §1
[3] = biological target: Ribosomal protein S6 kinase alpha-1 (Homo sapiens) (UniProt Q15418); assay: Binding affinity to RSK1B (unknown origin) assessed as change in melting temperature at 10 uM incubated for 10 mins using SYPRO orange dye by RT-PCR-based fluorescence assay
[4] = biological target: Activin receptor type-1B (Homo sapiens) (UniProt P36896); assay: Binding affinity to ACVR1B (unknown origin) assessed as change in melting temperature at 10 uM incubated for 10 mins using SYPRO orange dye by RT-PCR-based fluorescence assay; outline: as §1
[5] = biological target: Cyclin-G-associated kinase (Homo sapiens) (UniProt O14976); assay: Binding affinity to GAK (unknown origin) assessed as change in melting temperature at 10 uM incubated for 10 mins using SYPRO orange dye by RT-PCR-based fluorescence assay; outline: as §1
[6] = biological target: Serine/threonine-protein kinase 17B (Homo sapiens) (UniProt O94768); assay: Binding affinity to DRAK2 (unknown origin) assessed as change in melting temperature at 10 uM incubated for 10 mins using SYPRO orange dye by RT-PCR-based fluorescence assay; outline: as §1
[7] = biological target: Dual specificity protein kinase CLK2 (Homo sapiens) (UniProt P49760); conditions: dose 10.0 µM, time 10.0 min
[8] = biological target: Receptor-interacting serine/threonine-protein kinase 2 (Homo sapiens) (UniProt O43353); assay: Binding affinity to RIPK2 (unknown origin) assessed as change in melting temperature at 10 uM incubated for 10 mins using SYPRO orange dye by RT-PCR-based fluorescence assay; outline: as §1
[9] = biological target: Bone morphogenetic protein receptor type-1B (Homo sapiens) (UniProt O00238); assay: Binding affinity to BMPR1B (unknown origin) assessed as change in melting temperature at 10 uM incubated for 10 mins using SYPRO orange dye by RT-PCR-based fluorescence assay; outline: as §1
[10] = biological target: Bone morphogenetic protein receptor type-2 (Homo sapiens) (UniProt Q13873); assay: Binding affinity to BMPR2 (unknown origin) assessed as change in melting temperature at 10 uM incubated for 10 mins using SYPRO orange dye by RT-PCR-based fluorescence assay; outline: as §1
[11] = biological target: Serine/threonine-protein kinase pim-2 (Homo sapiens) (UniProt Q9P1W9); assay: Binding affinity to PIM2 (unknown origin) assessed as change in melting temperature at 10 uM incubated for 10 mins using SYPRO orange dye by RT-PCR-based fluorescence assay; outline: as §1
[12] = biological target: Myosin light chain kinase family member 4 (Homo sapiens) (UniProt Q86YV6); assay: Binding affinity to SgK085 (unknown origin) assessed as change in melting temperature at 10 uM incubated for 10 mins using SYPRO orange dye by RT-PCR-based fluorescence assay; outline: as §1
Homo sapiens = species: Homo sapiens; assay: Binding affinity to RSK4B (unknown origin) assessed as change in melting temperature at 10 uM incubated for 10 mins using SYPRO orange dye by RT-PCR-based fluorescence assay; outline: as §1
[13] = biological target: Glycogen synthase kinase-3 beta (Homo sapiens) (UniProt P49841); assay: Binding affinity to GSK3B (unknown origin) assessed as change in melting temperature at 10 uM incubated for 10 mins using SYPRO orange dye by RT-PCR-based fluorescence assay; outline: as §1
[14] = biological target: TGF-beta receptor type-1 (Homo sapiens) (UniProt P36897); assay: Binding affinity to TGFBR1 (unknown origin) assessed as change in melting temperature at 10 uM incubated for 10 mins using SYPRO orange dye by RT-PCR-based fluorescence assay; outline: as §1
[15] = biological target: Casein kinase I isoform epsilon (Homo sapiens) (UniProt P49674); assay: Binding affinity to CSNK1E (unknown origin) assessed as change in melting temperature at 10 uM incubated for 10 mins using SYPRO orange dye by RT-PCR-based fluorescence assay; outline: as §1
[16] = biological target: Dual specificity protein kinase CLK4 (Homo sapiens, UniProt Q9HAZ1); conditions: dose 10.0 µM, time 10.0 min
[17] = biological target: AP2-associated protein kinase 1 (Homo sapiens) (UniProt Q2M2I8); assay: Binding affinity to AAK1 (unknown origin) assessed as change in melting temperature at 10 uM incubated for 10 mins using SYPRO orange dye by RT-PCR-based fluorescence assay; outline: as §1
[18] = biological target: Activin receptor type-1-like (Homo sapiens) (UniProt P37023); assay: Binding affinity to ACVRL1 (unknown origin) assessed as change in melting temperature at 10 uM incubated for 10 mins using SYPRO orange dye by RT-PCR-based fluorescence assay; outline: as §1
[19] = biological target: Serine/threonine-protein kinase pim-1 (Homo sapiens) (UniProt P11309); assay: Binding affinity to PIM1 (unknown origin) assessed as change in melting temperature at 10 uM incubated for 10 mins using SYPRO orange dye by RT-PCR-based fluorescence assay

Ribosomal protein S6 kinase alpha-1 (Homo sapiens), sequence (Q15418 whole entry, looked up): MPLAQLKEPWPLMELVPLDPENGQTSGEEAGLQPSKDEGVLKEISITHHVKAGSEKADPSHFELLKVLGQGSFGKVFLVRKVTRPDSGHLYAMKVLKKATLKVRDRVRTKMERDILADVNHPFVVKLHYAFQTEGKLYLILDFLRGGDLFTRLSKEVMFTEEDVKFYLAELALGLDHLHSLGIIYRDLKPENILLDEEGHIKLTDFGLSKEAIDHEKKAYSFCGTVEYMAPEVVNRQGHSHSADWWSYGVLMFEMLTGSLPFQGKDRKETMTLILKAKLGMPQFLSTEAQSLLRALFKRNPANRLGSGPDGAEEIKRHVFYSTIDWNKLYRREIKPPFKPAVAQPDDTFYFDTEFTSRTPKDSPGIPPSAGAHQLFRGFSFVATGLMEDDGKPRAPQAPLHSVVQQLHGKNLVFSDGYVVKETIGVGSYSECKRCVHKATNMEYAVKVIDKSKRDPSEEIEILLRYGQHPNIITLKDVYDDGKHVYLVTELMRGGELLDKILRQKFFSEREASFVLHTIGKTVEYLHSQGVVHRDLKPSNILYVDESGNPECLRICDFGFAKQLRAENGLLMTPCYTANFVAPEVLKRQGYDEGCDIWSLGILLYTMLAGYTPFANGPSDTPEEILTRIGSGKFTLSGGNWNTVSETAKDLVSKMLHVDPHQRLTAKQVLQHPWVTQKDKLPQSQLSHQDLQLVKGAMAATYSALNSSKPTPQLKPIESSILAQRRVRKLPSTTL
Cyclin-G-associated kinase (Homo sapiens), sequence (O14976 whole entry): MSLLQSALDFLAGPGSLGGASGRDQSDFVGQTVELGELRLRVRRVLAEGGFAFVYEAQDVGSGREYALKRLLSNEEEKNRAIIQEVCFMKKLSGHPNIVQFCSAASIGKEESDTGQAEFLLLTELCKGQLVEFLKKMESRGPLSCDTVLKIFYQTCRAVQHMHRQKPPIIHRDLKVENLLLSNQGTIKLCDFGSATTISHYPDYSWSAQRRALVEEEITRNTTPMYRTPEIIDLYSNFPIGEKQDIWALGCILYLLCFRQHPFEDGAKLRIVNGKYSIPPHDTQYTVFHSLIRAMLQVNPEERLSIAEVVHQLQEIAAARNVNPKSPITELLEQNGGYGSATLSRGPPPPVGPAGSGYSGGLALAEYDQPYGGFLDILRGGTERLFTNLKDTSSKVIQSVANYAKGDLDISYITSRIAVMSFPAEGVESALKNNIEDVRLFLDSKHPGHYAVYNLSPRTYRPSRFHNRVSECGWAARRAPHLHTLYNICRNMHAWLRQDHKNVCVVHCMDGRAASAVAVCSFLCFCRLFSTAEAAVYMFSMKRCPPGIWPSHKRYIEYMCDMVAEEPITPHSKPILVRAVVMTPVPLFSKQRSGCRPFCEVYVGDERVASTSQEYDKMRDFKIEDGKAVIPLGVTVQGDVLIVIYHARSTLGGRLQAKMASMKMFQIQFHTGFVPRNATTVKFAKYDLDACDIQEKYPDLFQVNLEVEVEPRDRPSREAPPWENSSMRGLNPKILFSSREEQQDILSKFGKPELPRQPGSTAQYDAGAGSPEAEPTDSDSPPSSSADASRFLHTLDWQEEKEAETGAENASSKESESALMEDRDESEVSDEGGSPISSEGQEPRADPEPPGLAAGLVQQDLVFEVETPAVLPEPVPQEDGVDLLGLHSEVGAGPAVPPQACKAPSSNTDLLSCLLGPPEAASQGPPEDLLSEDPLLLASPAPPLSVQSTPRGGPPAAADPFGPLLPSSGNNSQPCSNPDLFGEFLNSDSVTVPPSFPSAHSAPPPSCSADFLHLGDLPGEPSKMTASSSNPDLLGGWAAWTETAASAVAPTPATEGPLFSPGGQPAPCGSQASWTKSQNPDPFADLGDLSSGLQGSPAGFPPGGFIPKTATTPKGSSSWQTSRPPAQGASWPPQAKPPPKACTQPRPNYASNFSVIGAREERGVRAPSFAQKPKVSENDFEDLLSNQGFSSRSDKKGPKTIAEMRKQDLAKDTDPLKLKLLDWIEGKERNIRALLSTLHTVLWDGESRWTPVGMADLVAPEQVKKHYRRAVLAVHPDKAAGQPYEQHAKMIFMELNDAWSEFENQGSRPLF
Myosin light chain kinase family member 4 (Homo sapiens), sequence (Q86YV6 whole entry): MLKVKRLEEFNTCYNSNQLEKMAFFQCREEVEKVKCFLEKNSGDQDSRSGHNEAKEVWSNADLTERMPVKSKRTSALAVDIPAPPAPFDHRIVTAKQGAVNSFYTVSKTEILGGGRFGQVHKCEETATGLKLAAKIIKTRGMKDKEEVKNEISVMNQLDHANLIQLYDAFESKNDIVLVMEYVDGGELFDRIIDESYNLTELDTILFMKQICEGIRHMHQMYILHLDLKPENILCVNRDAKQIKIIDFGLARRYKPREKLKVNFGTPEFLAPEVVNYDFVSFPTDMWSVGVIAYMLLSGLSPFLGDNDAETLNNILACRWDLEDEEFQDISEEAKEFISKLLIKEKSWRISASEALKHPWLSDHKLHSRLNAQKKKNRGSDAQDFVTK
Dual specificity protein kinase CLK4, sequence (Q9HAZ1 whole entry, looked up): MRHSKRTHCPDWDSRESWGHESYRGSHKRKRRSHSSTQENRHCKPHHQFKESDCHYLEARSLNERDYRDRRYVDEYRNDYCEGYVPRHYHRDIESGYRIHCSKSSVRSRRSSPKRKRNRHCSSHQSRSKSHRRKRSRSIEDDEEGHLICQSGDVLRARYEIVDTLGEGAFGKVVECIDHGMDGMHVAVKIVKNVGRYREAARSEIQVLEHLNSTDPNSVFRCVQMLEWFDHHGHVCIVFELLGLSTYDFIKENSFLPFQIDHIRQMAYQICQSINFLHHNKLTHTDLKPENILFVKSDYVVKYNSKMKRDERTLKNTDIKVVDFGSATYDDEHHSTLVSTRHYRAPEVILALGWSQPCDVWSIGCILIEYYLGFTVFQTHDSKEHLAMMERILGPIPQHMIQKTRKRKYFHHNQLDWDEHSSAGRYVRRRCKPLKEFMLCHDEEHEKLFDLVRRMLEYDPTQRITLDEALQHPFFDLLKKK
Activin receptor type-1B (Homo sapiens), sequence (P36896 whole entry): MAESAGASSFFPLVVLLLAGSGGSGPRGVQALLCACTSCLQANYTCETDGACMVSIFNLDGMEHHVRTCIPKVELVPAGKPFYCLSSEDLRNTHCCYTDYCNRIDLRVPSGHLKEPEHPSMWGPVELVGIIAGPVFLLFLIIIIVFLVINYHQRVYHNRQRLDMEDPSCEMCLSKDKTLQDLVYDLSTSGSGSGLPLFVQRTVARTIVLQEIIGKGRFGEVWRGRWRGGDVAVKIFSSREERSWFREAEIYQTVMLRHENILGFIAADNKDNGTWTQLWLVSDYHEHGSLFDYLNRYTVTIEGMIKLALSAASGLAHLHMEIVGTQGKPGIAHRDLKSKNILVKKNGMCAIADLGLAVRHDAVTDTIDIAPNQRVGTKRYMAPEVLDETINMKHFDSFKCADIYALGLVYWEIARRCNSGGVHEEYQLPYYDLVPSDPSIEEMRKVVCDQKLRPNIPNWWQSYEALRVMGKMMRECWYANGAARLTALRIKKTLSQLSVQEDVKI
Dual specificity protein kinase CLK2 (Homo sapiens), sequence (P49760 whole entry, looked up): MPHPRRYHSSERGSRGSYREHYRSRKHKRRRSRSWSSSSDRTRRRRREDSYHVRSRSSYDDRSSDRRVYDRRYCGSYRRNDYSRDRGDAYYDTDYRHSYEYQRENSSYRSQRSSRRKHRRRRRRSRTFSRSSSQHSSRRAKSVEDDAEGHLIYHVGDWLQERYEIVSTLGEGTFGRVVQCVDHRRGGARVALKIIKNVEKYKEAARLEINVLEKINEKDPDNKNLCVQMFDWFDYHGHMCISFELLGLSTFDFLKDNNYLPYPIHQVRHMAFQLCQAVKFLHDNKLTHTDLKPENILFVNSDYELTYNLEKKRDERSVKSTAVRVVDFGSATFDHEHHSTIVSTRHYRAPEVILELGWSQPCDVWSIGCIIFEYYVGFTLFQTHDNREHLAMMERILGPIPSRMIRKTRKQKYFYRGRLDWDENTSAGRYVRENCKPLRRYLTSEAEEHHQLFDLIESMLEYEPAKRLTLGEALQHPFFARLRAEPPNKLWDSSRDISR
Glycogen synthase kinase-3 beta (Homo sapiens), sequence (P49841 whole entry, looked up): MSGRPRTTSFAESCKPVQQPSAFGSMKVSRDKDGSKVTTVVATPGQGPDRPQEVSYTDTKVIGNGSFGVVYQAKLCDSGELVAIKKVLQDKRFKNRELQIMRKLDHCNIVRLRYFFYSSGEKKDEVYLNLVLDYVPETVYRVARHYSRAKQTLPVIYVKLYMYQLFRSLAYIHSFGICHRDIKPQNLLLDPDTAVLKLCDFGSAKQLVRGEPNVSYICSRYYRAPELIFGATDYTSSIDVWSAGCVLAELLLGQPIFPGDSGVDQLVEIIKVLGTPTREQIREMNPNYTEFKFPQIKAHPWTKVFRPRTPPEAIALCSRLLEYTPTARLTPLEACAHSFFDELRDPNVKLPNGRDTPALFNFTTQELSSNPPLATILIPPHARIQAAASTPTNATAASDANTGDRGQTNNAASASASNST
Receptor-interacting serine/threonine-protein kinase 2 (Homo sapiens), sequence (O43353 whole entry): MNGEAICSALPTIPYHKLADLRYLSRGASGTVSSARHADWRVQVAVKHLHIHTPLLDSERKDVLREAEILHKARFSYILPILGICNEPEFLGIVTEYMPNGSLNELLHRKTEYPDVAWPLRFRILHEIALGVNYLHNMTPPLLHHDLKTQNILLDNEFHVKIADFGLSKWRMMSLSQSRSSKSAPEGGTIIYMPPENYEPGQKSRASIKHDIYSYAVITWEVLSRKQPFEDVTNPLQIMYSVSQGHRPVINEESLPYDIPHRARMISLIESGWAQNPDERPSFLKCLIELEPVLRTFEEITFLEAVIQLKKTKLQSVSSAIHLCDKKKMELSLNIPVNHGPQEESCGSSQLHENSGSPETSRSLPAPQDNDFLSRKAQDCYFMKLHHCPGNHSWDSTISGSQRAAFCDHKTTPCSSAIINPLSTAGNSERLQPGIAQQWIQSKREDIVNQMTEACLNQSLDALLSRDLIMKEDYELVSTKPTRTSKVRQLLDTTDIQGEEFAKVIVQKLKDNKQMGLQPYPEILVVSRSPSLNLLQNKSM

CC(=O)c1cccc(-c2cnc3ccc(NCC4CC4)nn23)c1
ΔTm [1]: > 6 °C
ΔTm [2]: > 6 °C
ΔTm [3]: > 4 °C
ΔTm [4]: > 6 °C
ΔTm [5]: > 6 °C
ΔTm [6]: > 4 °C
ΔTm [7]: > 4 °C
ΔTm [8]: > 4 °C
ΔTm [9]: > 6 °C
ΔTm [10]: > 6 °C
ΔTm [11]: > 4 °C
ΔTm [12]: > 4 °C
ΔTm (Homo sapiens): > 4 °C
ΔTm [13]: > 4 °C
ΔTm [14]: > 6 °C
ΔTm [15]: > 4 °C
ΔTm [16]: > 6 °C
ΔTm [17]: > 6 °C
ΔTm [18]: > 6 °C
ΔTm [19]: > 6 °C
